Counter-ions that a name gives are not always drawn. Activity calls are given as the source filed them. No cut-off for these calls is given here.
Legend:
OS-RC-2 = test: Cytotoxicity against human OS-RC2 cells by MTT assay; assay type: functional, cell-based
Summary of the method: (§1)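 MTT assay in human tumour lines. IC50 is the compound concentration giving a 50% drop in optical density relative to untreated cells. Values are means of three independent determinations.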

CWR22R = test: Cytotoxicity against human 22Rv1 cells by MTT assay; assay type: functional, cell-based; summary of the method: as §1
MCF7 = test: Cytotoxicity against human MCF7 cells by MTT assay; assay type: functional, cell-based; summary of the method: as §1
769-P = test: Cytotoxicity against human 769-P cells by MTT assay; assay type: functional, cell-based; summary of the method: as §1
KB = test: Cytotoxicity against human KB cells by MTT assay; assay type: functional, cell-based; summary of the method: as §1
[1] = Cytotoxicity against human BCG823 cells by MTT assay; assay type: functional, cell-based; summary of the method: as §1
786-0 = test: Cytotoxicity against human 786-0 cells by MTT assay; assay type: functional, cell-based; summary of the method: as §1
HepG2 = test: Cytotoxicity against human HepG2 cells by MTT assay; assay type: functional, cell-based; summary of the method: as §1
A-375 = test: Cytotoxicity against human A375 cells by MTT assay; assay type: functional, cell-based; summary of the method: as §1
HT-29 = test: Cytotoxicity against human HT-29 cells by MTT assay; assay type: functional, cell-based; summary of the method: as §1
Calf thymus DNA [2] = test: Binding affinity to calf thymus DNA assessed as change in melting temperature at drug/DNA ratio 0.2 at pH 7.4; assay type: nucleic-acid assay; conditions: Bos taurus
Summary of the method: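 Thermal denaturation of calf thymus DNA in PE buffer (1 mM Na₂HPO₄, 0.1 mM EDTA, pH 7.4), drug/DNA ratio 0.2; ΔTm taken as Tm of drug–DNA complex minus Tm of DNA alone.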

Calf thymus DNA [3] = test: Binding affinity to calf thymus DNA at pH 7.4 by UV-vis spectroscopy; assay type: nucleic-acid assay; conditions: Bos taurus
Summary of the method: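 UV absorption spectra recorded in PE buffer (1 mM Na₂HPO₄, 0.1 mM EDTA, pH 7.4) with CT-DNA increasing from 0.0 to 0.2 mM. Quartz cells with 10 mm path, room temperature.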

Calf thymus DNA [4] = test: Binding affinity to calf thymus DNA assessed as fluorescence quenching at 10 uM by spectrofluorimeter analysis; assay type: nucleic-acid assay; conditions: Bos taurus
Summary of the method: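 Compound held fixed at […] in PE buffer (1 mM Na₂HPO₄, 0.1 mM EDTA, pH 7.4), titrated with CT-DNA. Fluorescence quenching recorded on a spectrofluorometer, excitation 372 nm.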

| ΔTm (Calf thymus DNA [2]) [°C] | Activity (Calf thymus DNA [3]) | Activity (Calf thymus DNA [4]) | SMILES | IC50 (OS-RC-2) [µM] | IC50 (CWR22R) [µM] | IC50 (MCF7) [µM] | IC50 (769-P) [µM] | IC50 (KB) [µM] | IC50 [1] [µM] | IC50 (786-0) [µM] | IC50 (HepG2) [µM] | IC50 (A-375) [µM] | IC50 (HT-29) [µM] |
| --- | --- | --- | --- | --- | --- | --- | --- | --- | --- | --- | --- | --- | --- |
| – | – | – | CCCCn1c2ccccc2c2cc(CNCCCCN(CC)CC)ncc21 | 71.7 | 13.5 | 23.4 | 8 | 10.2 | 23.4 | 14.1 | 8 | 15.2 | 27.4 |
| – | – | – | CCN(CC)CCNCc1cc2c3ccccc3n(Cc3ccc(F)cc3)c2cn1 | 93.6 | 9 | 43.6 | 8.8 | 37.1 | 10.9 | 13.1 | 9.1 | 35 | 36.2 |
| – | – | – | CCN(CC)CCCCNCc1cc2c3ccccc3n(CCCc3ccccc3)c2cn1 | 27.7 | 7.6 | 9.1 | 10.9 | 6.1 | 8.8 | 9.2 | 3.4 | 5.8 | 6.4 |
| – | – | – | CCN(CC)CCCCNCc1cc2c3ccccc3n(C)c2cn1 | > 100 | > 100 | > 100 | > 100 | 70.6 | > 100 | > 100 | > 100 | > 100 | 33.1 |
| – | – | – | CC(=O)O[C@H]1C(=O)[C@@]2(C)[C@H]([C@H](OC(=O)c3ccccc3)[C@]3(O)C[C@H](OC(=O)[C@H](O)[C@@H](NC(=O)c4ccccc4)c4ccccc4)C(C)=C1C3(C)C)[C@]1(OC(C)=O)CO[C@@H]1C[C@@H]2O [PACLITAXEL] | < 0.08 | 0.08 | 1.3 | – | 0.08 | 1.5 | < 0.08 | < 0.08 | – | 0.38 |
| – | – | – | CCN(CC)CCNCc1cc2c3ccccc3n(Cc3ccccc3)c2cn1 | > 100 | 15.9 | 68.1 | 2 | 8.2 | 9.7 | 14.4 | 13.1 | 39.1 | 5.2 |
| 20.6 | – | – | CCCCn1c2ccccc2c2cc(CNCCCN(CC)CC)ncc21 | 35.7 | 8.8 | 64.2 | 2.2 | 6.2 | 5.9 | 19.5 | 4.6 | 44.2 | 2.6 |
| – | – | – | CCN(CC)CCCCNCc1cc2c3ccccc3n(Cc3ccccc3)c2cn1 | 55 | 8.9 | 13.4 | 31 | 8.2 | 29.3 | 6.2 | 3 | 16.2 | 27 |
| – | – | – | CCN(CC)CCCNCc1cc2c3ccccc3n(Cc3ccc(F)cc3)c2cn1 | 13.6 | 3.6 | 31.8 | 8.5 | 33.1 | 2.6 | 6.1 | 8 | 13.7 | 10.2 |
| 12.6 | Active | Active | CCN(CC)CCCNCc1cc2c(cn1)[nH]c1ccccc12 | 67.4 | > 100 | > 100 | 75.3 | > 100 | > 100 | > 100 | 93.7 | > 100 | > 100 |
| – | – | – | CCN(CC)CCCNCc1cc2c3ccccc3n(Cc3cccc(Cl)c3)c2cn1 | 8 | 8.4 | 17.4 | 14.3 | 7.8 | 8.1 | 13 | 11.7 | 14.7 | 9.3 |
| – | – | – | CCN(CC)CCNCc1cc2c3ccccc3n(Cc3cccc(Cl)c3)c2cn1 | 52.3 | 58.5 | 42.2 | 19.3 | 21.6 | 37.9 | 47.6 | 17.7 | 22.7 | 19.7 |
| 18.8 | Active | Active | CCN(CC)CCCNCc1cc2c3ccccc3n(CCCc3ccccc3)c2cn1 | 13.1 | 7.7 | 13.8 | 5.1 | 4.8 | 7.4 | 8.3 | 3.8 | 8.9 | 2.6 |
| 24.5 | – | – | CCN(CC)CCCNCc1cc2c3ccccc3n(C)c2cn1 | > 100 | > 100 | > 100 | > 100 | 59.7 | > 100 | 87.6 | 96.1 | > 100 | 35.7 |
| – | – | – | COc1cccc2c1C(=O)c1c(O)c3c(c(O)c1C2=O)C[C@@](O)(C(=O)CO)C[C@@H]3O[C@H]1C[C@H](N)[C@H](O)[C@H](C)O1 [DOXORUBICIN HYDROCHLORIDE] | < 1 | < 1 | – | 11.5 | 0.6 | < 1 | 3.1 | 1 | 17.2 | 4.2 |
| 15.6 | – | – | CCN(CC)CCCNCc1cc2c3ccccc3n(Cc3ccccc3)c2cn1 | 14.5 | 7.3 | 32.5 | 1.5 | 4.9 | 2.8 | 6.4 | 4.4 | 17.5 | 3.7 |
| – | – | – | CCN(CC)CCNCc1cc2c3ccccc3n(CCCc3ccccc3)c2cn1 | 43.9 | 8.2 | 27.7 | 7.3 | 9.7 | 14.2 | 11.2 | 7.2 | 5.9 | 4.2 |
| – | – | – | CCN(CC)CCCCNCc1cc2c3ccccc3n(Cc3cccc(Cl)c3)c2cn1 | 6.7 | 8.6 | 19.8 | 8.2 | 4.2 | 9.8 | 19.4 | 10.8 | 12.6 | 12.2 |
| – | – | – | CCN(CC)CCCCNCc1cc2c3ccccc3n(Cc3ccc(F)cc3)c2cn1 | 31.7 | 9.6 | 20.2 | 2.9 | 6.5 | 9.4 | 5.8 | 2.5 | 6.5 | 10.1 |
| – | – | – | CCCCn1c2ccccc2c2cc(CNCCN(CC)CC)ncc21 | > 100 | 25.7 | 92.8 | 7.4 | 13.7 | 20.2 | 37.6 | 10.1 | 75.9 | 7.8 |
| – | – | – | CCN(CC)CCNCc1cc2c3ccccc3n(C)c2cn1 | > 100 | > 100 | > 100 | > 100 | > 100 | 75.7 | > 100 | > 100 | > 100 | 41.1 |
